Experiment [1] addresses Kappa-type opioid receptor (Homo sapiens, UniProt P41145). The experiment can be described thus: Displacement of [3H]U69593 from human kappa opioid receptor expressed in CHO cells. In kind it is cell-based.
Experiment [2] addresses Delta-type opioid receptor (Homo sapiens, UniProt P41143). In words: Displacement of [3H]naltrindole from human delta opioid receptor expressed in CHO cells. The format is cell-based. In outline:
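CHO cells stably expressing a single human opioid receptor were grown in DMEM with 10% FBS and penicillin/streptomycin at 37 °C in 5% CO2. Their membranes were incubated with radioligand and 12 concentrations of test compound at 25 °C in 50 mM Tris-HCl, pH 7.5.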
A general note: Loss of bound radioactivity is the signal in a displacement assay; it reports binding, not function.

The species entered for experiment [3] is Homo sapiens. In words: Selectivity ratio of Ki for human kappa opioid receptor to Ki for human mu opioid receptor.
In a further experiment the target is Mu-type opioid receptor (Homo sapiens, UniProt P35372). In words: Displacement of [3H]DAMGO from human mu opioid receptor expressed in CHO cells. In kind it is cell-based.
Sequence of Mu-type opioid receptor (P35372 whole entry): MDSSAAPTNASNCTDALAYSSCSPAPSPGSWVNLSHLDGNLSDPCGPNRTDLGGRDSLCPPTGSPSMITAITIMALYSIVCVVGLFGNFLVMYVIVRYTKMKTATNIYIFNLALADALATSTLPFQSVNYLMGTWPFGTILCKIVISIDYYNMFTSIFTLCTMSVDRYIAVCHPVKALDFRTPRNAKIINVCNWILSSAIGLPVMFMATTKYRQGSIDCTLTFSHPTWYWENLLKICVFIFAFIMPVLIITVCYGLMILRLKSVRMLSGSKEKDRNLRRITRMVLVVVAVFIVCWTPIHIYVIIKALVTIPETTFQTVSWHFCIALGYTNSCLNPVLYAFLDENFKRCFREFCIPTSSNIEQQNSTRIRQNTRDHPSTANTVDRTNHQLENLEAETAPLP
The species entered for experiment [4] is Homo sapiens. The experiment can be described thus: Selectivity ratio of Ki for human delta opioid receptor to Ki for human mu opioid receptor.

The results in this text go back to ChEMBL document CHEMBL1156775 (J Med Chem, 2010).

Sequence of Kappa-type opioid receptor (P41145 whole entry): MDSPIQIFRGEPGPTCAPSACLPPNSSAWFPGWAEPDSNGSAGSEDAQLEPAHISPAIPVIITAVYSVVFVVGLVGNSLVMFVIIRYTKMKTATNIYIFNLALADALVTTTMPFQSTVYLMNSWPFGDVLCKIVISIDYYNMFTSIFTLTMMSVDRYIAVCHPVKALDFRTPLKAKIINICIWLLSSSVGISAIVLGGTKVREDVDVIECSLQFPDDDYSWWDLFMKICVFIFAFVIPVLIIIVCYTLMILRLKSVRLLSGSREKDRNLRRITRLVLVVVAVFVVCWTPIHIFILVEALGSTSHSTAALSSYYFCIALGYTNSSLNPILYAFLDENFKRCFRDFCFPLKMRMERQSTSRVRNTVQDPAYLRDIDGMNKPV
Sequence of Delta-type opioid receptor (P41143 whole entry): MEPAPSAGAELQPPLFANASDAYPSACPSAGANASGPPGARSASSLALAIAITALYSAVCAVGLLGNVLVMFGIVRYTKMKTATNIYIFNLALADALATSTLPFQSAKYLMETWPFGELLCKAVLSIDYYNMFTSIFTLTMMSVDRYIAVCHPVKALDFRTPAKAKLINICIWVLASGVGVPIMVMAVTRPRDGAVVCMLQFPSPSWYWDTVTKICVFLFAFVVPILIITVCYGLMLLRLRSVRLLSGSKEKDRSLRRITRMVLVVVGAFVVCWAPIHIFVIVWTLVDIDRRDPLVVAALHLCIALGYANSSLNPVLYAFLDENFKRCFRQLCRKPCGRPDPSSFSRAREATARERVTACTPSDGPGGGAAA

For the compound `O=C(Nc1ccc(I)cc1)Oc1ccc2c(c1)[C@@]13CCCC[C@H]1[C@@H](C2)N(CC1CCC1)CC3`, the results for the Ki (in experiment [1]; in experiment [2]; on Mu-type opioid receptor) were 0.99 nM, 67 nM and 1.1 nM, respectively. Further, the Ratio Ki in the experiment listed under Homo sapiens [3] amounted to 1; in the experiment listed under Homo sapiens [4], 68.
On the same counts, the results for `c1ccc(Nc2ccc3c(c2)[C@@]24CCCC[C@H]2[C@@H](C3)N(CC2CCC2)CC4)cc1` are 1.5 nM, 39 nM, 1.7 nM, 1 and 2.
As for `CCCCC(O)c1cc2c(cc1O)[C@@]13CCCC[C@H]1[C@@H](C2)N(CC1CCC1)CC3` (mixture of isomers), the Ki in experiment [1] was 13 nM; in experiment [2] it was 72 nM; at Mu-type opioid receptor, 17 nM. The Ratio Ki in the experiment listed under Homo sapiens [3] came out at 1; in the experiment filed under Homo sapiens [4], 6.
On the same counts, the results for `O=C(Nc1ccc(I)cc1)Oc1ccc2c(c1)[C@@]13CCCC[C@H]1[C@@H](C2)N(CC1CC1)CC3` are 0.6 nM, 14.6 nM, 0.58 nM, 1 and 24.

As usually defined, the Ki is a dissociation constant, usually derived from enzyme kinetics or from competition with a known ligand.
